40 compounds from ChEMBL document CHEMBL4513216, “Probing the Open Global Health Chemical Diversity Library for Multistage-Active Starting Points for Next-Generation Antimalarials” (ACS Infect Dis, 2020) can be followed below.

The nature of the data set: Toxicity liver stage against HepG2, at 10uM. In kind it is cell-based. The following applies: human, HepG2-A16-CD81EGFP cells; read-out: INHIBITION
Further details: test concentration 10 uM, cell line HepG2-A16-CD81EGFP. In a few lines: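 Uninfected HepG2-A16-CD81EGFP cells, 3 × 10^3 per well, 1536-well, plated on prespotted compound at 10 μM final, parasite-free screening media added to match infected plates; puromycin 10 μM positive, DMSO 0.5% negative; run in parallel with 48 h PbLuc assay at 37 °C, 5% CO2; viability by CellTiter-Glo luminescence, normalized to controls.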
For `COCCN1CCOCC12CCN(C(=O)c1ccoc1)CC2`, the cytotoxicity at 10 µM was -84.6%.
With `CC(C)OCCCN(Cc1cnn(C)c1)Cc1ccccn1`, the cytotoxicity at 10 µM was found to be 1.24%.
Regarding `CCc1cnc2c(c1Nc1ccc3c(c1)OCO3)c(=O)n(C)c(=O)n2C`, the cytotoxicity at 10 µM stood at 9.06%.
`O=C(CCc1cc(Br)cs1)NCCCn1ccnc1`: the cytotoxicity at 10 µM came to 1.08%.
The result for `CCc1cnc(CNC(=O)N2CCCC(c3ncc[nH]3)C2)s1` (stereo not given) reads 8.2%; that for `O=C(Nc1cnn(CCN2CCOCC2)c1)c1ccccn1`, -14.5%; that for `CC1CCc2[nH]c(=O)c(C(=O)N3CCc4ccccc4C3)cc2C1` (stereo not given), -6.77%.
For the compound `O=C(NC[C@]12COC[C@H]1CN(Cc1cccnc1)C2)C1CCC1`, the cytotoxicity at 10 µM is -105%.
As for `CC(C)(C)OC(=O)NCCc1csc(N2CCCC2)n1`, the cytotoxicity at 10 µM was determined as 24.9%.
Consider `c1ccc(Cc2noc(CN3CCCC(Cn4cncn4)C3)n2)cc1` (stereo not given), for which the cytotoxicity at 10 µM was -2.38%.
For the compound `CCC(=O)N1CCCCC1c1nc(N(C)C)ncc1-c1cc(C)no1` (stereo not given), the cytotoxicity at 10 µM stood at 5.69%.
Take `Cc1cc(C)n(CC2CN(CCOc3cccc(F)c3)CCO2)n1` (stereo not given): the cytotoxicity at 10 µM is -7.44%.
Consider `CCS(=O)(=O)N1CCN(C(=O)c2ccc(Cn3cc(Br)cn3)cc2)CC1`, for which the cytotoxicity at 10 µM was -2.61%.
For `CC(=O)N1C[C@H]2CC[C@@H](C1)N(S(=O)(=O)c1cc(F)ccc1C)C2`, the cytotoxicity at 10 µM came out at 2.91%.
In the case of `O=C(NCCOc1ccc(Cl)cn1)NCCc1ccccn1`, the cytotoxicity at 10 µM was determined as 7.95%.
`CCc1nc2n(n1)CC(NCc1nc(-c3ccccn3)no1)CC2` (stereo not given): the cytotoxicity at 10 µM is -3.45%.
Turning to `Cc1ccccc1CNC(=O)Cn1nc(-c2ccc(F)cc2)oc1=O`, the cytotoxicity at 10 µM was -7.63%.
Regarding `Cc1ccc(C(=O)N2CCc3nc4c(C)csc4c(=O)n3CC2)cn1`, the cytotoxicity at 10 µM is -7.33%.
As to `O=C(NCCc1csc(-c2ccncc2)n1)C1CC(=O)N(C2CC2)C1` (stereo not given), the cytotoxicity at 10 µM was -8.44%.
The result for `NC(=O)c1cccc(OCC(=O)NS(=O)(=O)c2ccc3c(c2)CCC3)c1` reads -6.22%; that for `CC(C)CN1CCC2(C=C(C(=O)NC3CC3)c3ccccc32)CC1`, 1.11%; that for `COCC(=O)Nc1nccn1Cc1ccc(Br)cc1`, -55.1%.
Regarding `O=C1CNc2ncnc(Nc3cnn(Cc4ccccc4)c3)c2N1`, the cytotoxicity at 10 µM was found to be 7.38%.
Turning to `CCC(CN1CCN(C)CC1)NC(=O)C1(c2cccc(F)c2)CC1` (stereo not given), the cytotoxicity at 10 µM was found to be 3.54%.
With `NC(=O)C1CCCN1C1CCN(C(=O)c2cccc3c2OCO3)CC1` (stereo not given), the cytotoxicity at 10 µM is -0.353%.
The result for `CCCn1nnc(NCc2cc(Br)cc(Br)c2OC)n1` reads 12.6%; that for `COCCN(C)c1nc(-c2ccncc2)nc2c1CCN(C(C)=O)C2`, -2.16%; that for `CCn1c(CN2CCOC(Cn3cncn3)C2)nc2cc(F)ccc21` (stereo not given), -4.84%.
In the case of `O=C(COc1coc(CN2CCCC2)cc1=O)NCc1ccccc1Cl`, the cytotoxicity at 10 µM is -0.317%.
`CNc1[nH]nc(N)c1NC(=O)c1ccccc1`: the cytotoxicity at 10 µM was found to be 9.96%.
As for `COc1ccccc1COCC(O)CN(C)c1ccc(C)cc1C` (stereo not given), the figure is 9.6%; as for `Cc1cccc(C2(NC(=O)CCCn3cncn3)CCCC2)c1`, 15%.
With `O=C1Nc2ccccc2CN(CC=Cc2ccccc2)C12CCNC2` (stereo not given), the cytotoxicity at 10 µM was determined as 2.96%.
On to `O=C1CO[C@@H]2CN(Cc3cccs3)C[C@H]2N1Cc1ccncc1`, for which the cytotoxicity at 10 µM was 2.08%.
Take `CN1N=C(C(=O)N2CCCC(n3cccn3)C2)CCC1=O` (stereo not given): the cytotoxicity at 10 µM is -19%.
The result for `CC(C)[C@H]1COC(=O)N1Cc1nncn1C(C)C` reads -9.17%; that for `O=C(Nc1cc(F)ccc1OCC1CCCO1)c1ccoc1` (stereo not given), 4.43%.
Consider `COc1ccccc1CC1CCCN(CC(N)=O)C1` (stereo not given), for which the cytotoxicity at 10 µM was 5.68%.
The result for `CC(C)Cc1nnc(NC(=O)NC(CCO)c2cccs2)s1` (stereo not given) reads 0.191%; that for `CN1CCN(C(=O)c2cc3sccc3n2Cc2ccccc2F)CC1`, 1.94%.
